Values after ≈ are worked out from the molar mass of the structure shown. Active and inactive are the calls of the source. The rule behind the calls is not given here.
Assays:
[1] = system: Staphylococcus aureus; experiment: Antibacterial activity against Staphylococcus aureus ATCC 25923 by microdilution assay; type: functional
How it was run: (§1)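 Turbidimetric broth microdilution. Log-phase cells were washed and resuspended in broth (LB at 37 °C for B. subtilis and S. aureus; oat bran broth at 28 °C for S. scabies) and seeded at 1 × 10⁵ CFU/mL. Twofold serial dilutions were made with DMSO ≤1% (v/v). A620 was read, then plates were incubated with vigorous shaking. MIC was the lowest concentration with no apparent growth versus vehicle-only medium without cells. Run in triplicate.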

[2] = system: Bacillus subtilis; experiment: Antibacterial activity against Bacillus subtilis ATCC 6051 by microdilution assay; type: functional; how it was run: as §1
[3] = system: Pseudomonas aeruginosa; experiment: Antibacterial activity against multi-drug resistant Pseudomonas aeruginosa at 100 uM measured after 5 to 6 hrs by microdilution assay; type: functional, organism-based
How it was run: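 Log-phase cells seeded at 1 × 10⁵ CFU/mL. Single-dose screen at 100 μM, with DMSO cosolvent at most 1% v/v. Growth measured turbidimetrically at 620 nm, before and after incubation with vigorous shaking.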

[4] = system: Streptomyces scabiei; experiment: Antibacterial activity against Streptomyces scabiei CGMCC4.7610246 by microdilution assay; type: functional; how it was run: as §1
[5] = system: Pseudomonas aeruginosa; experiment: Antibacterial activity against Pseudomonas aeruginosa at 100 uM measured after 5 to 6 hrs by microdilution assay; type: functional, organism-based
[6] = system: Staphylococcus aureus; experiment: Antibacterial activity against methicillin-resistant Staphylococcus aureus by microdilution assay; type: functional
How it was run: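 Log-phase cells seeded at 1 × 10⁵ CFU/mL. Twofold serial dilutions made in broth with DMSO cosolvent, at most 1% v/v. Turbidity read at 620 nm before and after incubation with vigorous shaking. MIC is the lowest concentration with no apparent growth versus the medium-plus-vehicle control. Run in triplicate.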

[7] = system: Escherichia coli; experiment: Antibacterial activity against Escherichia coli at 100 uM measured after 5 to 6 hrs by microdilution assay; type: functional, organism-based
[8] = system: Escherichia coli; experiment: Antibacterial activity against Escherichia coli ATCC 25922 measured after overnight incubation by microplate dilution assay; type: functional

Row | Structure (SMILES) | MIC [1] [µg/mL] | MIC [2] [µg/mL] | Activity [3] | MIC [4] [µg/mL] | Activity [5] | MIC [6] [µg/mL] | Activity [7] | MIC [8] [µg/mL]
1 | CC1(C)C(=O)[C@@H]2O[C@@H]2[C@]2(C)[C@H]3C(=O)C=C4[C@@H]5C[C@@](C)(C(=O)OCc6ccccc6)CC[C@]5(C)CC[C@@]4(C)[C@]3(C)CC[C@@H]12 | > 50 | > 50 | inactive | > 50 | inactive | > 50 | inactive | 
2 | CC1(C)[C@@H](O)C[C@H](O)[C@]2(C)[C@H]3CC=C4[C@@H]5C[C@@](C)(C(=O)O)CC[C@]5(C)CC[C@@]4(C)[C@]3(C)CC[C@@H]12 |  |  |  |  |  |  |  | 16 (≈ 33.8 µM)
3 | COC(=O)[C@@]1(C)CC[C@]2(C)CC[C@]3(C)C(=CC(=O)[C@@H]4[C@@]5(C)[C@@H](O)[C@H](O)[C@H](O)C(C)(C)[C@@H]5CC[C@]43C)[C@@H]2C1 | > 50 | > 50 | inactive | > 50 | inactive | > 50 | inactive | 
4 | CCCCCCCCCCCCCCCOC(=O)[C@@]1(C)CC[C@]2(C)CC[C@]3(C)C(=CC(=O)[C@@H]4[C@@]5(C)[C@@H](O)[C@H](O)[C@H](O)C(C)(C)[C@@H]5CC[C@]43C)[C@@H]2C1 | > 50 | > 50 | inactive | > 50 | inactive | > 50 | inactive | 
5 | CCCOC(=O)[C@@]1(C)CC[C@]2(C)CC[C@]3(C)C(=CC[C@@H]4[C@@]5(C)[C@@H](O)[C@H](O)[C@H](O)C(C)(C)[C@@H]5CC[C@]43C)[C@@H]2C1 | 8.4 (≈ 15.8 µM) | > 33.9 | inactive | > 33.9 | inactive | 8 (≈ 15.1 µM) | inactive | 
6 | CC(C)OC(=O)[C@@]1(C)CC[C@]2(C)CC[C@]3(C)C(=CC(=O)[C@@H]4[C@@]5(C)[C@@H](O)[C@H](O)[C@H](O)C(C)(C)[C@@H]5CC[C@]43C)[C@@H]2C1 | > 34.8 | > 34.8 | inactive | > 34.8 | inactive | 8 (≈ 14.7 µM) | inactive | 
7 | CC(C)OC(=O)[C@@]1(C)CC[C@]2(C)CC[C@]3(C)C(=CC[C@@H]4[C@@]5(C)[C@@H](O)[C@H](O)[C@H](O)C(C)(C)[C@@H]5CC[C@]43C)[C@@H]2C1 | 8.4 (≈ 15.8 µM) | > 33.9 | inactive | 4.2 (≈ 7.91 µM) | inactive | 2 (≈ 3.77 µM) | inactive | 

Source: ChEMBL document CHEMBL4477166, “18β-Glycyrrhetinic Acid Derivatives Possessing a Trihydroxylated A Ring Are Potent Gram-Positive Antibacterial Agents” (2016)
